The subject of experiment [1] is SW1990. Put plainly: Potentiation of erlotinib-induced antiproliferative effect against human SW1990 cells assessed as combination index pre-treated with 12.5 and 25 uM compound for 48 hrs followed by erlotinib exposure for additional after 72 hrs by cell counting method. The format is functional. In outline: (§1)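 Cells given sugar analog (0, 25 or 50 μM; 12.5 or 25 μM for the azido analog) plus a concentration range of erlotinib or gefitinib, and growth inhibition measured. Synergy expressed as Combination Index, CI = D1/(Dx)1 + D2/(Dx)2, plotted against percent inhibition. At least 3 biological replicates; mean ± SEM.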

In experiment [2] the test system is SW1990. The experiment in a line: Inhibition of cell proliferation of human SW1990 cells at <25 uM after 72 hrs by cell counting method.
Experiment [3] has as its target Epidermal growth factor receptor (Homo sapiens) (UniProt P00533). The experiment in a line: Increase in sialylation of EGFR in human SW1990 cells after 48 hrs by mass spectrometry based glycosite and glycan analysis method. It counts as cell-based. The gist of the method: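 EGFR sialylation in treated cells assessed by mass spectrometry-based glycosite and glycan analysis.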

For experiment [4], the system named is SW1990. The experiment in a line: Potentiation of gefitinib-induced antiproliferative effect against human SW1990 cells pre-treated with 50 uM compound for 48 hrs […] for additional after 72 hrs by cell counting method. It counts as functional, cell-based. The gist of the method:
as §1

For experiment [5], the system named is SW1990. Put plainly: Inhibition of cell proliferation of human SW1990 cells at 100 to 300 uM after 48 hrs by cell counting method. It counts as functional, cell-based.
For experiment [6], the system named is SW1990. The experiment in a line: Potentiation of erlotinib-induced antiproliferative effect against human SW1990 cells pre-treated with 50 uM compound for 48 hrs followed by erlotinib exposure for additional after 72 hrs by cell counting method. The format is functional, cell-based. In outline:
as §1

Experiment [7] has as its target Epidermal growth factor receptor (Homo sapiens) (UniProt P00533). Put plainly: Inhibition of EGFR-mediated STAT3 phosphorylation in human SW1990 cells at 25 to 100 uM by Western blotting method. It counts as cell-based. The gist of the method: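 Cells treated at several analog concentrations; lysates immunoblotted for phospho-STAT3, with band intensity quantified by densitometry. At least 3 biological replicates; mean + SEM; p < 0.05.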
(In general: Immunoblotting shows a protein as a band on a membrane.)

The subject of experiment [8] is SW1990. The experiment in a line: Potentiation of erlotinib-induced antiproliferative effect against human SW1990 cells pre-treated with 25 uM compound for 48 hrs followed by erlotinib exposure for additional after 72 hrs by cell counting method. It counts as functional, cell-based. In outline:
as §1

The target of experiment [9] is Epidermal growth factor receptor (Homo sapiens) (UniProt P00533). The experiment in a line: Inhibition of Alexa fluor 488-labeled EGFbinding to EGFR in human SW1990 cells assessed as reduction in available surface bound EGFR at 100 uM after 1 hr by flow cytometry. It counts as cell-based. The gist of the method:
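Intact cells incubated with Alexa Fluor 488-labeled EGF for one hour at room temperature, then surface-bound label read by flow cytometry (saturation binding). At least 3 biological replicates; mean ± SEM.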

The target is the same in experiment [10]. Put plainly: Inhibition of EGFR phosphorylation in human SW1990 cells at 50 and 100 uM by immunofluorescence assay. The format is cell-based. The gist of the method:
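Treated cells stimulated with EGF for 2.0 min, fixed, stained with anti-p-EGFR plus FITC-labeled anti-rabbit secondary and DAPI, then imaged by immunofluorescence microscopy.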

Experiment [11] deals with SW1990. Put plainly: Effect on total EGFR levels in human SW1990 cells at 25 to 100 uM by Western blotting method. The format is functional, cell-based. The gist of the method: (§2)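 Cells exposed to increasing analog levels; lysates immunoblotted for phospho-EGFR and total EGFR. Significance threshold p < 0.05.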
Experiment [12] has as its target Epidermal growth factor receptor (Homo sapiens) (UniProt P00533). The experiment in a line: Inhibition of EGFR phosphorylation in human SW1990 cells at 25 to 100 uM by Western blotting method. The format is cell-based. The gist of the method: as §2
Experiment [13] concerns SW1990. Put plainly: Inhibition of cell proliferation of human SW1990 cells at 25 and 50 uM after 48 hrs by cell counting method. It counts as functional, cell-based.
In experiment [14] the test system is SW1990. Put plainly: Potentiation of gefitinib-induced antiproliferative effect against human SW1990 cells assessed as combination index pre-treated with 50 uM compound for 48 hrs […] for additional after 72 hrs by cell counting method. The format is functional. In outline: as §1
Experiment [15] concerns SW1990. Put plainly: Potentiation of erlotinib-induced antiproliferative effect against human SW1990 cells assessed as combination index pre-treated with 50 uM compound for 48 hrs followed by erlotinib exposure for additional after 72 hrs by cell counting method. The format is functional. In outline:
as §1

Experiment [16] relates to SW1990. Put plainly: Potentiation of gefitinib-induced antiproliferative effect against human SW1990 cells pre-treated with 25 uM compound for 48 hrs […] for additional after 72 hrs by cell counting method. It counts as functional, cell-based. The gist of the method:
as §1

Active and inactive are the calls of the source.

Epidermal growth factor receptor (Homo sapiens), sequence (P00533 whole entry): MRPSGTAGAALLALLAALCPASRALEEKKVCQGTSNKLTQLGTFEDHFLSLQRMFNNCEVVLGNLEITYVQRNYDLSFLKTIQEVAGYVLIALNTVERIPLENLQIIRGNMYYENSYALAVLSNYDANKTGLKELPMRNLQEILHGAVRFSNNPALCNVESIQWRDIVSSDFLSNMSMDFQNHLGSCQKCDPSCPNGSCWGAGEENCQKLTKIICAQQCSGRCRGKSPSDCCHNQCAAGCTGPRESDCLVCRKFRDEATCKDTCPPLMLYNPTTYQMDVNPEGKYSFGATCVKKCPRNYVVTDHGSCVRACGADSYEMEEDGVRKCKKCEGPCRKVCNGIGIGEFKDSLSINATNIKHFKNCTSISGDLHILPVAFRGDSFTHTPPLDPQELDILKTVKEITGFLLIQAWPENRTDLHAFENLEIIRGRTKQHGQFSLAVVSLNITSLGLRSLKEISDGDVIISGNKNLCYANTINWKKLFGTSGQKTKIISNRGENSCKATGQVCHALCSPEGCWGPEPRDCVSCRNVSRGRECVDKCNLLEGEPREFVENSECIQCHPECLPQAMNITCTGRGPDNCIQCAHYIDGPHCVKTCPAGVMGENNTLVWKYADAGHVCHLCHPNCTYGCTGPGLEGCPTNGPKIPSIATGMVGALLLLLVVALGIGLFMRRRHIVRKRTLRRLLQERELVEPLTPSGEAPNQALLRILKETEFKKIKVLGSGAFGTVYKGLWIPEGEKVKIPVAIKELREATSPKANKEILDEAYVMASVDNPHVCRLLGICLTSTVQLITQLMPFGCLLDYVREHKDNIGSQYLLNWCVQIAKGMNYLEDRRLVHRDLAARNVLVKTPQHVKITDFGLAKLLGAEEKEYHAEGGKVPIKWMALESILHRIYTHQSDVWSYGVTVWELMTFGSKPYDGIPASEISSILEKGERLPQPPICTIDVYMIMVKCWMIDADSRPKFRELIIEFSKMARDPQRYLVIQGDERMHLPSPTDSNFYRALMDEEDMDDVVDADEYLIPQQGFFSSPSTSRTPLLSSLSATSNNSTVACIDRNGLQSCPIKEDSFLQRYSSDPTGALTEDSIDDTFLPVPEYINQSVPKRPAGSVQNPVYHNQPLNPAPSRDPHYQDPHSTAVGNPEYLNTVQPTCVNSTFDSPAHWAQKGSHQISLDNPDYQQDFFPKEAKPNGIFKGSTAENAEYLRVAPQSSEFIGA

On to `CCCC(=O)OC1O[C@H](CO)[C@@H](OC(=O)CCC)[C@H](OC(=O)CCC)[C@@H]1NC(=O)CN=[N+]=[N-]` (stereo partly specified), for which the CI in experiment [1] stood at 0.34. Besides, in experiment [2], the inhibition entry is “Active”.

Compound `CCCC(=O)OC1O[C@H](CO)[C@@H](OC(=O)CCC)[C@H](OC(=O)CCC)[C@@H]1NC(C)=O` (stereo partly specified) returned a fold change (FC) in experiment [3] of 2. In addition, the result in experiment [4], in [6], in experiment [8] and in [16] was Active. Also, the inhibition result in [5], in experiment [9], in experiment [10] and in experiment [12] was “Active” in each case. Further, the inhibition entry in experiment [7] is “Dose-dependent effect”. For the same compound, the outcome in [11] was inactive. The inhibition result in experiment [13] was “inactive”. In addition, the CI in experiment [14] and in experiment [15] was 0.23 throughout.

These data come from ChEMBL document CHEMBL3397001, “Metabolic glycoengineering sensitizes drug-resistant pancreatic cancer cells to tyrosine kinase inhibitors erlotinib and gefitinib” (2015).
